{"source": "paper PMC5568793", "about": "(Science translational medicine, 2017)", "key": {"[1]": {"details": "mouse, in vivo, iv"}, "[2]": {"target": "T1, type I collagen (Mus musculus, UniProt P11087+Q01149)", "T1 sequence (P11087 152-1207 limits assumed)": "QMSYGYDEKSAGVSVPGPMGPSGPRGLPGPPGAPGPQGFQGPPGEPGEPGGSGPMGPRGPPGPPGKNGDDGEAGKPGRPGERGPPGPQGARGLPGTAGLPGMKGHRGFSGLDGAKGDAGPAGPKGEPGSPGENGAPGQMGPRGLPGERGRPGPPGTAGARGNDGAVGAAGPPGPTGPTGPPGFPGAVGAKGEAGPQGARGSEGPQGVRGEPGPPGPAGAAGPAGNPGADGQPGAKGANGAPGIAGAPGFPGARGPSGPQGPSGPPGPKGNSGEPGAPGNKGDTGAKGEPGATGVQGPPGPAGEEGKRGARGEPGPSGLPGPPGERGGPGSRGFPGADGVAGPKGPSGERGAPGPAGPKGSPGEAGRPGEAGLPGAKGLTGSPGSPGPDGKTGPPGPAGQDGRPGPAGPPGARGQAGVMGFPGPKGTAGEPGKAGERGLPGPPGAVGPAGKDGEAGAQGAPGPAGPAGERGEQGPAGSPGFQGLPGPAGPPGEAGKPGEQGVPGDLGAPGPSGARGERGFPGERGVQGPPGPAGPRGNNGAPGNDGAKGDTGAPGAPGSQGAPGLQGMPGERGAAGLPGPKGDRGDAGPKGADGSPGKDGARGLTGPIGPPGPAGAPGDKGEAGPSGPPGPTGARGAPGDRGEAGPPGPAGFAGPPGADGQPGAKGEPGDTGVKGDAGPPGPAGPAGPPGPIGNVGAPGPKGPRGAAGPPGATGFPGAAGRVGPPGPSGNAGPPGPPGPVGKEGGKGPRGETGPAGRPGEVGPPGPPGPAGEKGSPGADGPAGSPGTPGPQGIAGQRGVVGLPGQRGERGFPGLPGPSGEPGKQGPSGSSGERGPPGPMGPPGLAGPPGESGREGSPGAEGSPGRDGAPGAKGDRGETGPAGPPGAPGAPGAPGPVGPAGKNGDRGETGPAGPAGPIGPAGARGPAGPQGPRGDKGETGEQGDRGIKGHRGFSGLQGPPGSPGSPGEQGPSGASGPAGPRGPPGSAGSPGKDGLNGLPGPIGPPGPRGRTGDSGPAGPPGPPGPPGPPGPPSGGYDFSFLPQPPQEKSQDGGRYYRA", "T1 sequence (Q01149 86-1125 limits assumed)": "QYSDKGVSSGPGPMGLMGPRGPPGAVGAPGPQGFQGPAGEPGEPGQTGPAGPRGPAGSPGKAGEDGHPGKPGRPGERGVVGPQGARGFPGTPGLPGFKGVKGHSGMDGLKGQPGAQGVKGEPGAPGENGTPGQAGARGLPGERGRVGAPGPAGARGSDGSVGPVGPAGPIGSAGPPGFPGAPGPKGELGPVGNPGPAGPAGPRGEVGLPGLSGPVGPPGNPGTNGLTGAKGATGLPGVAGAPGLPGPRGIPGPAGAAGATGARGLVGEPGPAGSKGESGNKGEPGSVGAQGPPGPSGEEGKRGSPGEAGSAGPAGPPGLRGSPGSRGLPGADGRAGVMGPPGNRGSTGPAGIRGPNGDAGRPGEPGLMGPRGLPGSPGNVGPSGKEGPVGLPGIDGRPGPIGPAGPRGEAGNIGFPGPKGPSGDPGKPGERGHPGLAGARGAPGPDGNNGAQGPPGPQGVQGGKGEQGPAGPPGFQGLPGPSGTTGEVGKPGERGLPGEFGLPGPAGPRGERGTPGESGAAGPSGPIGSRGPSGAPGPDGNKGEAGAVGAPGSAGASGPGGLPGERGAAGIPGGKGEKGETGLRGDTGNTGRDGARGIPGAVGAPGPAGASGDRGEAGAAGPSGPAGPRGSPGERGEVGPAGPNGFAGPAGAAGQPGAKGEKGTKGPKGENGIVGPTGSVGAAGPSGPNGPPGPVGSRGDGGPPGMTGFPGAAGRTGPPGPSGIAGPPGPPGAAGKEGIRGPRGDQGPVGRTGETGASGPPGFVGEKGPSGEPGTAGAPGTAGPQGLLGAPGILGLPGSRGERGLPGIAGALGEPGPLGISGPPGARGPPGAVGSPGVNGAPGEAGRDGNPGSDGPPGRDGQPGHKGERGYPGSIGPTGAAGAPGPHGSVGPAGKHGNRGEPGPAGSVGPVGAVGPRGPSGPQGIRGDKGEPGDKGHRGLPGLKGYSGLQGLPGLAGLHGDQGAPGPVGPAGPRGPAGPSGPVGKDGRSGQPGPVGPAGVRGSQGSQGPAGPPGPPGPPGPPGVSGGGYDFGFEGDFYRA", "test": "Lung uptake of probe in bleomycin mouse model of pulmonary fibrosis", "type": "in vivo", "procedure,_shortened": "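Male C57BL/6 mice (10 weeks, 20–28 g) received transtracheal bleomycin at 2.5 U/kg in 50 μL PBS through a cervical incision; sham mice were controls. On day 14, 68Ga probe was given as an i.v. bolus via femoral vein catheter under isoflurane. Dynamic PET-CT ran for 120 min, read as decay-corrected lung VOI %ID/cc. Mice were killed 150 min post-injection and organs weighed and gamma-counted.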"}, "[3]": {"target": "T1, type I collagen", "test": "PET lung signal in low dose bleomycin vascular leak", "type": "in vivo", "details": "day 14, 50-80 min after injection", "procedure,_shortened": "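Male C57Bl/6 mice received intratracheal low-dose bleomycin (0.1 U/kg) and/or FTY720 (1 mg/kg i.p. thrice weekly), with 1E6 (1 mg/kg i.p. thrice weekly) where stated, all from day 0. On day 14, under isoflurane, 68Ga probe was given as an i.v. femoral bolus. Static PET ran for 30 min starting 50 min post-injection, with CT. MLEM reconstruction was used; lung VOIs of about 65 mm3 were read as decay-corrected %ID/cc.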"}, "[4]": {"target": "T1, type I collagen", "test": "Ex vivo lung uptake in low dose bleomycin vascular leak", "details": "day 14, 2.5 h post injection", "procedure,_shortened": "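Male C57Bl/6 mice, 7–8 weeks old, received a single intratracheal bleomycin dose of 0.1 U/kg in saline, with or without FTY720 at 1 mg/kg i.p. three times weekly. 3G9 or isotype 1E6 antibody was given at 1 mg/kg i.p. three times weekly. All dosing started on day 0. On day 14, 68Ga probe was given as an i.v. femoral bolus under isoflurane. Mice were killed 150 min post-injection; the left lung was weighed and gamma-counted.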"}}, "data": [{"compound": "CC(C)C[C@H](NC(=O)[C@@H]1CSSC[C@H](NC(=O)[C@H](Cc2c[nH]cn2)NC(=O)[C@H](Cc2c[nH]c3ccccc23)NC(=O)[C@H](CCCCNC(=O)CNC(=O)CCC(C(=O)O)N2CCN(CC(=O)O)CCN(CC(=O)O)CC2)NC(=O)CCC(C(=O)O)N2CCN(CC(=O)O)CCN(CC(=O)O)CC2)C(=O)N[C@@H]([C@@H](C)O)C(=O)N[C@@H]([C@@H](C)O)C(=O)N[C@@H](CCCCNC(=O)CNC(=O)CCC(C(=O)O)N2CCN(CC(=O)O)CCN(CC(=O)O)CC2)C(=O)N[C@@H](Cc2ccccc2)C(=O)N2CCC[C@H]2C(=O)N[C@@H](Cc2c[nH]cn2)C(=O)N[C@@H](Cc2c[nH]cn2)C(=O)N[C@@H](Cc2ccc(O)cc2)C(=O)N1)C(=O)N[C@@H](Cc1ccc(O)cc1)C(=O)N[C@@H](Cc1ccc(-c2ccccc2)cc1)C(N)=O", "note": "(some centres unmarked) [^68Ga-CBP8, metal not drawn]", "values": [{"measurement": "blood half-life", "setting": "[1]", "value": "32.9 ± 4.5", "unit": "min"}, {"measurement": "ex vivo lung uptake, BM-mice day 14 relative to sham animals", "setting": "[2]; BM day 14 (n=7) vs sham (n=11)", "value": 5, "unit": "fold"}, {"measurement": "probe uptake in fibrotic mouse lungs compared to control lungs", "setting": "[2]; discussion statement, mouse models of pulmonary fibrosis", "value": 6, "unit": "fold"}, {"measurement": "PET lung signal", "setting": "[3]; FTY mice (FTY720 only), n=6", "value": "1.5 ± 0.1", "unit": "%ID/cc"}, {"measurement": "PET lung signal", "setting": "[3]; LDB mice (low dose BM only), n=4", "value": "1.7 ± 0.1", "unit": "%ID/cc"}, {"measurement": "PET lung signal", "setting": "[3]; LDBVL+1E6 mice (irrelevant antibody), n=11", "value": "3.0 ± 0.2", "unit": "%ID/cc"}, {"measurement": "PET lung signal", "setting": "[3]; LDBVL+3G9 mice (anti-αvβ6 antibody), n=11", "value": "1.9 ± 0.2", "unit": "%ID/cc"}, {"measurement": "ex vivo lung uptake, LDBVL group relative to FTY group", "setting": "[4]", "value": "five times more uptake"}, {"measurement": "ex vivo lung uptake, LDBVL group relative to LDB group", "setting": "[4]", "value": "three times more"}, {"measurement": "ex vivo lung uptake, LDBVL+1E6 group relative to 3G9-treated group", "setting": "[4]", "value": "six times higher uptake"}, {"measurement": "ex vivo lung uptake, LDBVL+1E6 group relative to LDBVL+3G9 group", "setting": "[4]", "value": "three times more uptake"}]}]}
